Reference: ChEMBL document CHEMBL3232767, “Synthesis of the antiproliferative agent hippuristanol and its analogues from hydrocortisone via Hg(II)-catalyzed spiroketalization: structure-activity relationship” (J Med Chem, 2014)
The source made the active and inactive calls. The rule behind the calls is not given here.

Species on record: Oryctolagus cuniculus
Test: Inhibition of translation in rabbit reticulocyte lysates using SP6 RNA polymerase at 10 uM by FF/HCV/Ren reporter gene assay
Assay type: functional
Procedure, shortened: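 Bicistronic mRNA (cap-dependent FF, HCV IRES-driven Ren as internal standard) translated in vitro at 4 ng/μL in rabbit reticulocyte lysate; compounds at 10 μM final vs 0.5% DMSO vehicle; anisomycin as control. FF and Ren luciferase read by luminometer, normalized to vehicle set at 1; duplicates averaged, error of the mean given.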

SMILES: CC[C@@]1(O)[C@H]2[C@H](C[C@H]3[C@@H]4CC[C@H]5C[C@H](O)CC[C@]5(C)[C@H]4[C@@H](O)C[C@@]32C)O[C@]12C[C@H](C)C(C)(C)O2
- inhibition: inactive

SMILES: C[C@H]1C[C@@]2(O[C@H]3C[C@H]4[C@@H]5CC[C@H]6C[C@@H](O)CC[C@]6(C)[C@H]5[C@@H](O)C[C@]4(C)[C@H]3[C@@]2(C)O)OC1(C)C
- inhibition: inactive

SMILES: C[C@H]1C[C@@]2(O[C@H]3C[C@H]4[C@@H]5CC[C@H]6C[C@H](O)CC[C@]6(C)[C@H]5[C@@H](O)C[C@]4(C)[C@H]3[C@H]2O)OC1(C)C
- inhibition: inactive

SMILES: C[C@H]1C[C@]2(O[C@H]3C[C@H]4[C@@H]5CC[C@H]6C[C@H](O)CC[C@]6(C)[C@H]5[C@@H](O)C[C@]4(C)[C@H]3[C@@]2(C)O)OC1(C)C
- inhibition: Active

SMILES: C[C@H]1C[C@@]2(O[C@H]3C[C@H]4[C@@H]5CC[C@H]6C[C@H](N)CC[C@]6(C)[C@H]5[C@@H](O)C[C@]4(C)[C@H]3[C@@]2(C)O)OC1(C)C
- inhibition: inactive

SMILES: C[C@H]1C[C@@]2(O[C@H]3C[C@H]4[C@@H]5CC[C@H]6C[C@H](O)CC[C@]6(C)[C@H]5[C@@H](O)C[C@]4(C)[C@H]3[C@@]2(C)O)OC1(C)C
- inhibition: Active

SMILES: C[C@H]1C[C@]2(O[C@H]3C[C@H]4[C@@H]5CC[C@H]6C[C@H](O)CC[C@]6(C)[C@H]5[C@@H](O)C[C@]4(C)[C@H]3[C@H]2O)OC1(C)C
- inhibition: inactive

SMILES: COc1ccc(C[C@H]2NC[C@H](O)[C@H]2OC(C)=O)cc1
- inhibition: Active

SMILES: C[C@H]1C[C@]2(O[C@H]3C[C@H]4[C@@H]5CC[C@H]6C[C@H](O)CC[C@]6(C)[C@H]5[C@@H](O)C[C@]4(C)[C@H]3C2=O)OC1(C)C
- inhibition: inactive

SMILES: CC[C@@]1(O)[C@H]2[C@H](C[C@H]3[C@@H]4CC[C@H]5C[C@H](O)CC[C@]5(C)[C@H]4[C@@H](O)C[C@@]32C)O[C@@]12C[C@H](C)C(C)(C)O2
- inhibition: inactive

SMILES: C[C@H]1C[C@]2(O[C@H]3C[C@H]4[C@@H]5CC[C@H]6C[C@H](O)CC[C@]6(C)[C@H]5[C@@H](O)C[C@]4(C)[C@H]3[C@]2(O)CO)OC1(C)C
- inhibition: inactive
